# Assay results published in ChEMBL document CHEMBL4368897, “Using 2-aminobenzimidazole derivatives to inhibit Mycobacterium smegmatis biofilm formation” (Medchemcomm, 2019).
# System: Mycolicibacterium smegmatis
# Test: Antimicrobial activity against Mycobacterium smegmatis str. MC2 155 ATCC 700084 assessed as inhibition of planktonic bacteria growth incubated for 48 hrs by broth microdilution method
# Assay type: organism-based
# Conditions: not given
# Summary of the method: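 48 h preculture in 7H9 (ADC, 0.5% Tween 80) used to inoculate fresh 7H9 at 5 × 10^5 CFU mL-1 (OD600 0.006). Compounds added from 100 mM DMSO-d6 stocks and twofold serially diluted. Incubated stationary at 37 °C for 48 h, then 6 h more with alamarBlue. MIC = lowest concentration without visible growth. Duplicate, at least two separate runs.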
row,Compound,MIC [µM]
1,CCCCCc1ccc(C(=O)Nc2ccc3[nH]c(N)nc3c2)cc1,150
2,CCCCCc1ccc(C(=O)Nc2ccc3c(c2)nc(N)n3CCCCc2ccccc2)cc1,100
3,CCCCCc1ccc(C(=O)Nc2ccc3c(c2)nc(N)n3CCc2cccc(OC)c2)cc1,200
4,CCCCCc1ccc(C(=O)Nc2ccc3c(c2)nc(N)n3Cc2ccccc2)cc1,100
5,CCCCCCn1c(N)nc2cc(NC(=O)c3ccc(CCCCC)cc3)ccc21,> 200
6,CCCCCc1ccc(C(=O)Nc2ccc3c(c2)nc(N)n3CCc2ccccc2)cc1,100
7,CCCCCc1ccc(C(=O)Nc2ccc3c(c2)nc(N)n3CCc2ccc(OC)cc2)cc1,120
8,CCCCCc1ccc(C(=O)Nc2ccc3c(c2)nc(N)n3CCCC)cc1,> 200
9,CCCCCc1ccc(C(=O)Nc2ccc3c(c2)nc(N)n3Cc2ccc(OC)cc2)cc1,> 200
10,CCCCCc1ccc(C(=O)Nc2ccc3c(c2)nc(N)n3CCCc2ccccc2)cc1,60
11,CCCCCc1ccc(C(=O)Nc2ccc3c(c2)nc(N)n3CCc2ccccc2OC)cc1,120
12,Nc1nc2cc(NC(=O)Nc3ccc(Cl)c(Cl)c3)ccc2n1CCCc1ccccc1,100
13,Nc1nc2cc(C(=O)Nc3ccc(Cl)c(Cl)c3)ccc2n1CCCc1ccccc1,200
14,Nc1nc2cc(NC(=O)c3cc(Cl)cc(Cl)c3)ccc2n1CCCc1ccccc1,200
15,Nc1nc2cc(NC(=O)c3ccc(Cl)c(Cl)c3)ccc2n1CCCc1ccccc1,200
16,CCCCCCCCCn1c(N)nc2cc(NC(=O)c3ccc(CCCCC)cc3)ccc21,200
17,CCCCCc1ccc(C(=O)Nc2ccc3c(c2)nc(N)n3CCCc2ccccc2Br)cc1,120
18,CCCCCc1ccc(C(=O)Nc2ccc3c(c2)nc(N)n3CCCc2ccc(OC)cc2)cc1,100
19,CCCCCc1ccc(C(=O)Nc2ccc3c(c2)nc(N)n3CCCc2ccc(Cl)cc2)cc1,120
20,CCCCCc1ccc(C(=O)Nc2ccc3c(c2)nc(N)n3CCCc2cccc(Br)c2)cc1,100
21,CCCCCc1ccc(C(=O)Nc2ccc3c(c2)nc(N)n3CCCc2ccc(Br)cc2)cc1,100
22,CCCCCc1ccc(C(=O)Nc2ccc3c(c2)nc(N)n3CCCc2ccc(F)cc2)cc1,120

# System: Mycolicibacterium smegmatis
# Test: Antibiofilm activity against Mycobacterium smegmatis str. MC2 155 ATCC 700084 assessed as inhibition of biofilm formation incubated for 48 hrs by crystal violet reporter assay
# Assay type: functional, organism-based
# Conditions: not given
# Summary of the method: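 48 h culture subcultured to 0.01 in M9 minimal salts medium containing compound. Incubated in PVC plates, stationary, 37 °C, 48 hr. Wells washed with water, stained 30 min with 0.1% crystal violet, and eluted with 95% ethanol for 10 min. OD540 read; % inhibition taken versus untreated wells. Duplicate wells, at least two separate runs.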
row,Compound,MBIC50 [µM]
1,CCCCCc1ccc(C(=O)Nc2ccc3c(c2)nc(N)n3CCCc2ccccc2)cc1,8

# Same assay, conditions: Mycolicibacterium smegmatis, MC2 155 ATCC 700084, 48 h
row,Compound,IC50 [µM]
1,CCCCCc1ccc(C(=O)Nc2ccc3[nH]c(N)nc3c2)cc1,13.6
2,CCCCCc1ccc(C(=O)Nc2ccc3c(c2)nc(N)n3CCCCc2ccccc2)cc1,4.3
3,CCCCCc1ccc(C(=O)Nc2ccc3c(c2)nc(N)n3CCc2cccc(OC)c2)cc1,12.5
4,CCCCCc1ccc(C(=O)Nc2ccc3c(c2)nc(N)n3Cc2ccccc2)cc1,12.2
5,CCCCCCn1c(N)nc2cc(NC(=O)c3ccc(CCCCC)cc3)ccc21,25.6
6,CCCCCc1ccc(C(=O)Nc2ccc3c(c2)nc(N)n3CCc2ccccc2)cc1,5.4
7,CCCCCc1ccc(C(=O)Nc2ccc3c(c2)nc(N)n3CCc2ccc(OC)cc2)cc1,8.8
8,CCCCCc1ccc(C(=O)Nc2ccc3c(c2)nc(N)n3CCCC)cc1,22.4
9,CCCCCc1ccc(C(=O)Nc2ccc3c(c2)nc(N)n3Cc2ccc(OC)cc2)cc1,12.5
10,CCCCCc1ccc(C(=O)Nc2ccc3c(c2)nc(N)n3CCCc2ccccc2)cc1,3.5
11,CCCCCc1ccc(C(=O)Nc2ccc3c(c2)nc(N)n3CCc2ccccc2OC)cc1,11.3
12,Nc1nc2cc(NC(=O)Nc3ccc(Cl)c(Cl)c3)ccc2n1CCCc1ccccc1,2.6
13,Nc1nc2cc(C(=O)Nc3ccc(Cl)c(Cl)c3)ccc2n1CCCc1ccccc1,8.6
14,Nc1nc2cc(NC(=O)c3cc(Cl)cc(Cl)c3)ccc2n1CCCc1ccccc1,9.4
15,Nc1nc2cc(NC(=O)c3ccc(Cl)c(Cl)c3)ccc2n1CCCc1ccccc1,8.8
16,CCCCCCCCCn1c(N)nc2cc(NC(=O)c3ccc(CCCCC)cc3)ccc21,23.2
17,CCCCCc1ccc(C(=O)Nc2ccc3c(c2)nc(N)n3CCCc2ccccc2Br)cc1,10.5
18,CCCCCc1ccc(C(=O)Nc2ccc3c(c2)nc(N)n3CCCc2ccc(OC)cc2)cc1,4.3
19,CCCCCc1ccc(C(=O)Nc2ccc3c(c2)nc(N)n3CCCc2ccc(Cl)cc2)cc1,6.4
20,CCCCCc1ccc(C(=O)Nc2ccc3c(c2)nc(N)n3CCCc2cccc(Br)c2)cc1,9.2
21,CCCCCc1ccc(C(=O)Nc2ccc3c(c2)nc(N)n3CCCc2ccc(Br)cc2)cc1,6.2
22,CCCCCc1ccc(C(=O)Nc2ccc3c(c2)nc(N)n3CCCc2ccc(F)cc2)cc1,3.6

# System: Mycolicibacterium smegmatis
# Test: Potentiation of ampicillin-induced antimicrobial activity against Mycobacterium smegmatis str. MC2 155 ATCC 700084 assessed as fold reduction in ampicillin MIC at 20 uM incubated for 48 hrs by broth microdilution method
# Assay type: functional
# Conditions: not given
row,Compound,fold change (FC)
1,CCCCCc1ccc(C(=O)Nc2ccc3c(c2)nc(N)n3CCCc2ccccc2)cc1,16
2,Nc1nc2cc(NC(=O)Nc3ccc(Cl)c(Cl)c3)ccc2n1CCCc1ccccc1,2
3,CCCCCc1ccc(C(=O)Nc2ccc3c(c2)nc(N)n3CCCc2ccc(OC)cc2)cc1,4
4,CCCCCc1ccc(C(=O)Nc2ccc3c(c2)nc(N)n3CCCc2ccc(Cl)cc2)cc1,4
5,CCCCCc1ccc(C(=O)Nc2ccc3c(c2)nc(N)n3CCCc2ccc(Br)cc2)cc1,4
6,CCCCCc1ccc(C(=O)Nc2ccc3c(c2)nc(N)n3CCCc2ccc(F)cc2)cc1,4

# System: Mycolicibacterium smegmatis
# Test: Potentiation of cefotaxime-induced antimicrobial activity against Mycobacterium smegmatis str. MC2 155 ATCC 700084 assessed as fold reduction in cefotaxime MIC at 20 uM incubated for 48 hrs by broth microdilution method
# Assay type: functional
# Conditions: not given
row,Compound,fold change (FC)
1,CCCCCc1ccc(C(=O)Nc2ccc3c(c2)nc(N)n3CCCc2ccccc2)cc1,128
2,Nc1nc2cc(NC(=O)Nc3ccc(Cl)c(Cl)c3)ccc2n1CCCc1ccccc1,2
3,CCCCCc1ccc(C(=O)Nc2ccc3c(c2)nc(N)n3CCCc2ccc(OC)cc2)cc1,16
4,CCCCCc1ccc(C(=O)Nc2ccc3c(c2)nc(N)n3CCCc2ccc(Cl)cc2)cc1,8
5,CCCCCc1ccc(C(=O)Nc2ccc3c(c2)nc(N)n3CCCc2ccc(Br)cc2)cc1,16
6,CCCCCc1ccc(C(=O)Nc2ccc3c(c2)nc(N)n3CCCc2ccc(F)cc2)cc1,64
